Measurements published in ChEMBL document CHEMBL2384959, “Sesquiterpenes and alkaloids from the roots of Alangium chinense” (J Nat Prod, 2013).
The source made the active and inactive calls. The rule behind the calls is not given here.

Columns and labels:
Liver microsomes = assay: Antioxidant activity in rat liver microsome assessed as inhibition of Fe2+-cysteine-induced lipid peroxidation after 15 mins; assay type: functional
How it was run: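 Rat liver microsomes (1.0 mg microsomal protein in 1 mL 0.1 M PBS, pH 7.4) incubated with […] cysteine plus test sample, 37 °C, 15 min; peroxidation started with 0.05 mM FeSO4. […] Vitamin E positive control.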

Bel-7402 = assay: Cytotoxicity against human Bel7402 cells by MTT assay; assay type: functional, cell-based
Coxsackievirus = assay: Antiviral activity against Coxsackievirus B3 infected in african green monkey Vero cells assessed as inhibition of virus-induced cytopathic effect; assay type: functional, organism-based
How it was run: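 Confluent Vero monolayers infected with 100 TCID50 Cox B3; 1 h adsorption at 37 °C, PBS wash, then maintenance medium (MEM + 2% FBS) ± graded compound concentrations at 37 °C. CPE scored once virus control reached 4+; IC50 by Reed and Muench. Ribavirin positive control.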

A2780 = assay: Cytotoxicity against human A2780 cells by MTT assay; assay type: functional, cell-based
A549 = assay: Cytotoxicity against human A549 cells by MTT assay; assay type: functional, cell-based
BGC-823 = assay: Cytotoxicity against human BGC823 cells by MTT assay; assay type: functional, cell-based
HCT-8 = assay: Cytotoxicity against human HCT8 cells by MTT assay; assay type: functional, cell-based
BV-2 = assay: Inhibition of LPS-induced nitric oxide production in […] BV2 cells after 24 hrs by spectrophotometry; assay type: functional, cell-based; details: Mus musculus, BV-2, 24 h
How it was run: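 BV2 microglial cells pre-cultured 24 h, then exposed to a range of concentrations and stimulated with E. coli 055:B5 LPS (300 ng/mL) for 24 h. Nitrite in the supernatant was measured with Griess reagent (1% sulfanilamide in 5% H3PO4 plus 0.1% N-(1-naphthyl)ethylenediamine, 1:1) for 20 min at room temperature, read at 550 nm against a sodium nitrite standard curve. Untreated cells served as negative control and curcumin as positive control.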

Compound: Cc1cc2c(C(C)C)cc(O)c(C=O)c2cc1O
- IC50 (Liver microsomes; read-out: IC50): 14.7 µM
- Activity (Bel-7402): inactive
- IC50 (Coxsackievirus): 1.4 µM
- Activity (A2780): inactive
- Activity (A549): inactive
- Activity (BGC-823): inactive
- Activity (HCT-8): inactive

Compound: Oc1ccccc1CN1CCCCC1c1cccnc1 (racemic)
- Activity (Bel-7402): inactive
- IC50 (Coxsackievirus): > 20 µM
- Activity (A2780): inactive
- Activity (A549): inactive
- Activity (BGC-823): inactive
- Activity (HCT-8): inactive

Compound: CC1=C2OCC(C)c3ccc(C)c(c32)C(=O)C1=O (stereo unspecified) [MANSONONE E]
- IC50 (Liver microsomes; read-out: IC50): 45.7 µM
- Activity (Bel-7402): inactive
- IC50 (Coxsackievirus): 4.7 µM
- Activity (A2780): inactive
- Activity (A549): inactive
- Activity (BGC-823): inactive
- Activity (HCT-8): inactive

Compound: CC1=C(O)C(=O)c2c(C)ccc3c(C)cnc1c23
- IC50 (Liver microsomes; read-out: IC50): 3.9 µM
- Activity (Bel-7402): inactive
- IC50 (Coxsackievirus): > 20 µM
- Activity (A2780): inactive
- Activity (A549): inactive
- Activity (BGC-823): inactive
- Activity (HCT-8): inactive

Compound: COC(=O)c1c(O)cc(C(C)C)c2cc(C)c(O)cc12
- IC50 (Liver microsomes; read-out: IC50): 4.9 µM
- Activity (Bel-7402): inactive
- IC50 (Coxsackievirus): 11.3 µM
- Activity (A2780): inactive
- Activity (A549): inactive
- Activity (BGC-823): inactive
- Activity (HCT-8): inactive

Compound: Oc1ccccc1CN1CCCC[C@@]1(O)c1cccnc1
- Activity (Bel-7402): inactive
- Activity (A2780): inactive
- Activity (A549): inactive
- Activity (BGC-823): inactive
- Activity (HCT-8): inactive

Compound: Cc1cc2c(cc1O)[C@@](C)(O)C(=O)C=C2C(C)C [LACINILENE C]
- IC50 (Liver microsomes; read-out: IC50): 39.8 µM
- Activity (Bel-7402): inactive
- IC50 (Coxsackievirus): 15.4 µM
- Activity (A2780): inactive
- Activity (A549): inactive
- Activity (BGC-823): inactive
- Activity (HCT-8): inactive

Compound: Oc1ccccc1CN1CCCC[C@]1(O)c1cccnc1
- Activity (Bel-7402): inactive
- Activity (A2780): inactive
- Activity (A549): inactive
- Activity (BGC-823): inactive
- Activity (HCT-8): inactive

Compound: C[C@@H]1CC[C@@H]2C(C)(C)O[C@@H]3[C@H](C)C(=O)C=C1[C@@]32O
- Activity (Bel-7402): inactive
- Activity (A2780): inactive
- Activity (A549): inactive
- Activity (BGC-823): inactive
- Activity (HCT-8): inactive

Compound: Cc1cc2c(C(C)C)ccc(C)c2cc1O
- IC50 (Liver microsomes; read-out: IC50): 4.3 µM
- Activity (Bel-7402): inactive
- IC50 (Coxsackievirus): 5.3 µM
- Activity (A2780): inactive
- Activity (A549): inactive
- Activity (BGC-823): inactive
- Activity (HCT-8): inactive

Compound: CC1=Cc2c(C(C)C)ccc(C)c2C(=O)C1=O
- IC50 (Liver microsomes): Not Active
- Activity (Bel-7402): inactive
- IC50 (Coxsackievirus): > 20 µM
- Activity (A2780): inactive
- Activity (A549): inactive
- Activity (BGC-823): inactive
- Activity (HCT-8): inactive

Compound: COc1cc(/C=C/C(=O)CC(=O)/C=C/c2ccc(O)c(OC)c2)ccc1O [CURCUMIN]
- IC50 (BV-2): 3.1 µM

Compound: Cc1cc2c(c(O)c1O)[C@@H](C)CC[C@@H]2C(C)C [(1S,4R)-7,8-DIHYDROXYCALAMENENE]
- IC50 (Liver microsomes): Not Active
- Activity (Bel-7402): inactive
- IC50 (Coxsackievirus): 7.4 µM
- Activity (A2780): inactive
- Activity (A549): inactive
- Activity (BGC-823): inactive
- Activity (HCT-8): inactive

Compound: NC(=O)c1ncn([C@@H]2O[C@H](CO)[C@@H](O)[C@H]2O)n1 [RIBAVIRIN]
- IC50 (Coxsackievirus): 222 µM

Compound: COc1c(OC)c2nccc3c4ccccc4n(c1=O)c23 [4,5-DIMETHOXYCANTHIN-6-ONE]
- IC50 (Liver microsomes): Not Active
- Activity (Bel-7402): inactive
- IC50 (Coxsackievirus): 7.4 µM
- Activity (A2780): inactive
- Activity (A549): inactive
- Activity (BGC-823): inactive
- Activity (HCT-8): inactive

Compound: CC1=C2OC[C@@H](C)c3c(O)cc(C)c(c32)C(=O)C1=O
- IC50 (Liver microsomes; read-out: IC50): 17.8 µM
- Activity (Bel-7402): inactive
- IC50 (Coxsackievirus): 3.1 µM
- Activity (A2780): inactive
- Activity (A549): inactive
- Activity (BGC-823): inactive
- Activity (HCT-8): inactive

Compound: CO[C@]1(C)C(=O)C=C(C(C)C)c2cc(C)c(O)cc21
- IC50 (Liver microsomes; read-out: IC50): 23.8 µM
- Activity (Bel-7402): inactive
- IC50 (Coxsackievirus): > 20 µM
- Activity (A2780): inactive
- Activity (A549): inactive
- Activity (BGC-823): inactive
- Activity (HCT-8): inactive

Compound: VITAMIN E
- IC50 (Liver microsomes; read-out: IC50): 54.2 µM

Compound: Oc1ccccc1CN1CCCCC1(O)c1cccnc1 (racemic)
- Activity (Bel-7402): inactive
- IC50 (Coxsackievirus): > 20 µM
- Activity (A2780): inactive
- Activity (A549): inactive
- Activity (BGC-823): inactive
- Activity (HCT-8): inactive

Compound: Oc1ccccc1CN1CCCC[C@@H]1c1cccnc1 [(2R)-N-HYDROXYBENZYLANABASINE]
- Activity (Bel-7402): inactive
- IC50 (BV-2): > 20 µM
- Activity (A2780): inactive
- Activity (A549): inactive
- Activity (BGC-823): inactive
- Activity (HCT-8): inactive

Compound: Cc1cc2c(C(C)C)cc(O)c(C)c2cc1O
- IC50 (Liver microsomes; read-out: IC50): 3.8 µM
- Activity (Bel-7402): inactive
- IC50 (Coxsackievirus): 10.1 µM
- Activity (A2780): inactive
- Activity (A549): inactive
- Activity (BGC-823): inactive
- Activity (HCT-8): inactive

Compound: Oc1ccccc1CN1CCCC[C@H]1c1cccnc1 [(2S)-N-HYDROXYBENZYLANABASINE]
- Activity (Bel-7402): inactive
- IC50 (BV-2): 6.7 µM
- Activity (A2780): inactive
- Activity (A549): inactive
- Activity (BGC-823): inactive
- Activity (HCT-8): inactive
